For 96 compounds, cytotoxicity results are on record in ChEMBL document CHEMBL4513216, “Probing the Open Global Health Chemical Diversity Library for Multistage-Active Starting Points for Next-Generation Antimalarials” (ACS Infect Dis, 2020).

Structures are written as SMILES.

A short description of this series: Toxicity liver stage against HepG2, at 10uM. The series is classed as cell-based. To be noted: human, HepG2-A16-CD81EGFP cells; read-out: INHIBITION
The arrangement: test concentration 10 uM, cell line HepG2-A16-CD81EGFP. The method, boiled down: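 Uninfected HepG2-A16-CD81EGFP cells, 3 × 10^3 per well, 1536-well, plated on prespotted compound at 10 μM final, parasite-free screening media added to match infected plates; puromycin 10 μM positive, DMSO 0.5% negative; run in parallel with 48 h PbLuc assay at 37 °C, 5% CO2; viability by CellTiter-Glo luminescence, normalized to controls.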
`CNc1cc(C)nc(N2CCC3(CC2)[C@H](O)C[C@@H]3OCCN(C)C)n1`: the cytotoxicity at 10 µM was -1.26%.

On to `c1ccc(N2CCCC2)c(NCc2ccncc2)c1`, for which the cytotoxicity at 10 µM was -0.289%.

`NS(=O)(=O)CCNC(=O)C1(c2ccc(Br)cc2)CC1`: the cytotoxicity at 10 µM was -4.69%.

As to `Cc1noc(C(C)C)c1C(=O)NCC1CCCN1Cc1ccccc1` (stereo unspecified), the cytotoxicity at 10 µM is -4.45%.

`CC(Cn1ccnc1)NC(=O)NCCc1cccnc1` (stereo unspecified): the cytotoxicity at 10 µM is -12.1%.

Consider `CN(C)C(=O)C1CCCN1C(=O)c1ccc(Cn2ccnc2)o1` (stereo unspecified), for which the cytotoxicity at 10 µM is -0.304%.

Consider `Cc1ncsc1C(=O)N1CCCC(c2cc(C(F)F)n3ncnc3n2)C1` (stereo unspecified), for which the cytotoxicity at 10 µM stood at 4.05%.

With `Cc1cnn(C2CCCN(C(=O)c3ccc(N(C)C)nn3)C2)c1` (stereo unspecified), the cytotoxicity at 10 µM was -5.36%.

As to `O=S(=O)(C1CC1)N1CCC2(CC1)CN(Cc1nccs1)CCO2`, the cytotoxicity at 10 µM worked out at 8.1%.

With `Cc1nnc(SCCC(=O)N(C)Cc2ccc(F)cc2F)[nH]1`, the cytotoxicity at 10 µM stood at 5.21%.

Turning to `CCN1C[C@@H]2CN(c3cc(OC)ncn3)CCC[C@]2(C(=O)O)C1`, the cytotoxicity at 10 µM was -2.58%.

Consider `CCNc1ncc(CN2C[C@@H](C(=O)O)[C@H](C3CC3)C2)cn1`, for which the cytotoxicity at 10 µM is -46.1%.

In the case of `c1cnn(CC2CCCN2Cc2ccc(-n3cccn3)cc2)c1` (stereo unspecified), the cytotoxicity at 10 µM was -4.8%.

Turning to `Brc1ccc(CNCc2nnc3n2CCC3)s1`, the cytotoxicity at 10 µM is -4.2%.

For the compound `O=C([C@H]1CN(Cc2ccoc2)C[C@H]2OCC[C@@H]12)N1CCCCO1`, the cytotoxicity at 10 µM worked out at 7.86%.

For `Cc1cc2[nH]c(CN3CCOC(c4ccc(Cl)cc4)C3)cc(=O)n2n1` (stereo unspecified), the cytotoxicity at 10 µM worked out at 1.91%.

On to `CCc1nn(-c2cc(Oc3ccccc3)nc(C)n2)c(N)c1C#N`, for which the cytotoxicity at 10 µM was determined as 3.62%.

As to `Cc1c[nH]nc1C1CCCN(C(=O)c2c(C)noc2C)C1` (stereo unspecified), the cytotoxicity at 10 µM is -3.53%.

`Cc1nc(S(=O)(=O)N2CCC3(CCCCC3)C2)cn1C`: the cytotoxicity at 10 µM was -4.2%.

Take `O=C(c1ccno1)N1CC[C@@H]2O[C@@H](COCCN3CCCC3)CC[C@@H]21`: the cytotoxicity at 10 µM was 0.925%.

Turning to `COCc1noc(-c2ccc(N(C)Cc3ccc(C)o3)nc2)n1`, the cytotoxicity at 10 µM was -3.7%.

As for `Cc1noc(CNC(=O)NCCOc2ccc(Cl)cc2)n1`, the cytotoxicity at 10 µM amounted to 1.92%.

As for `CCN1C[C@H]2CCN(C(C)=O)CC[C@H]2S1(=O)=O`, the cytotoxicity at 10 µM amounted to 0.0452%.

As to `NC(=O)Nc1cc(Br)cnc1OCC(F)(F)F`, the cytotoxicity at 10 µM turned out to be 8.28%.

As to `CN(C)Cc1cnc(C2CN(C(=O)c3ccccc3Cl)CCO2)[nH]1` (stereo unspecified), the cytotoxicity at 10 µM turned out to be 1.07%.

Take `COCCCN(Cc1ccccc1Cl)C1CCS(=O)(=O)C1` (stereo unspecified): the cytotoxicity at 10 µM was 17.1%.

On to `CC(C)(NCC(=O)N1CCCC(C(N)=O)C1)c1ccc(Cl)cc1` (stereo unspecified), for which the cytotoxicity at 10 µM stood at 3.36%.

`CCc1cc(NC(CCO)c2ccc(OC)cc2)n2nccc2n1` (stereo unspecified): the cytotoxicity at 10 µM was -30.4%.

`Cc1nccc([C@@H]2C[C@@H]3CCN(S(C)(=O)=O)C[C@H]3O2)n1`: the cytotoxicity at 10 µM was -11.3%.

As to `O=C(C1CCC1)N1CCC2(CCNCC2)C1`, the cytotoxicity at 10 µM is -3.39%.

With `CN(Cc1nccn1C)CC1CCOc2ccccc2C1` (stereo unspecified), the cytotoxicity at 10 µM is -2.77%.

With `Cc1nc(C2(NCc3cc(C#N)ccc3F)CCCCC2)no1`, the cytotoxicity at 10 µM was 9.68%.

With `O=C(NC1CC1)[C@@H]1C[C@@H]2CCN(Cc3ccccc3)C[C@H]2O1`, the cytotoxicity at 10 µM is -68%.

`COC(=O)[C@H](C)NC(=O)Cc1c(C)nc2cc(=O)[nH]n2c1C`: the cytotoxicity at 10 µM is -1.51%.

Turning to `O=C1CC(NCc2ncc[nH]2)CN1CCc1cccc(Cl)c1` (stereo unspecified), the cytotoxicity at 10 µM was -0.745%.

`O=C1CC(c2ncc(-c3ccc4c(c3)OCCO4)[nH]2)CN1C1CC1` (stereo unspecified): the cytotoxicity at 10 µM was -4.62%.

Consider `CCOCc1cnc2n1CCN(C(=O)c1ccccc1)C2C` (stereo unspecified), for which the cytotoxicity at 10 µM was -103%.

With `COCCCn1ccc(NC(=O)NCCCn2ccnc2)n1`, the cytotoxicity at 10 µM is -3.04%.

On to `c1cnc(NCC2Cn3nnc(-c4ccoc4)c3CO2)nc1` (stereo unspecified), for which the cytotoxicity at 10 µM is -76.1%.

`CCn1c(N)nc2cc(C(=O)NCCc3sccc3C)cnc21`: the cytotoxicity at 10 µM was -23.3%.

Turning to `Cn1ccnc1CN1CCCCC1Cn1cccn1` (stereo unspecified), the cytotoxicity at 10 µM came out at 5.94%.

As for `O=C1O[C@@H]2CN(Cc3ccccn3)C[C@@H]2N1CCCc1ccc(F)cc1`, the cytotoxicity at 10 µM was -0.687%.

Regarding `CN(C)C[C@H]1C[C@H](CO)CN(C(=O)c2cc(S(N)(=O)=O)ccc2F)C1`, the cytotoxicity at 10 µM was 11.9%.

For the compound `CC(C)Oc1ccc(C(=O)NCc2ccc3c(c2)CCCN3C)cn1`, the cytotoxicity at 10 µM was -6.63%.

For `Cc1nnc(N2CC[C@@H](OCC3CC3)[C@@H](Cc3ccccc3)C2)s1`, the cytotoxicity at 10 µM is 14.4%.

With `CCn1nc(C)c(CN(C)S(=O)(=O)c2cnn(C)c2)c1C`, the cytotoxicity at 10 µM is 5.62%.

For `Cc1cc(NC2CCN(c3ccc(F)cc3)CC2)n2nc(C)cc2n1`, the cytotoxicity at 10 µM was -0.527%.

For the compound `CC(O)CNc1c(NCc2ccco2)c(=O)c1=O` (stereo unspecified), the cytotoxicity at 10 µM was -3.04%.

Turning to `O=C(O)[C@@H]1CN(C(=O)CCN2CCCCC2)C[C@H]1c1ccccc1`, the cytotoxicity at 10 µM was determined as 1.25%.

In the case of `COc1cccc(OC)c1-c1c[nH]c(C)n1`, the cytotoxicity at 10 µM is -1.57%.

As for `Cc1ccc(C(C)(O)CNC(=O)CCn2ccnc2C(C)C)o1` (stereo unspecified), the cytotoxicity at 10 µM is 8.53%.

For the compound `CCn1ccnc1CN1CCCn2nc(CNC(=O)C3CCC3)cc2C1`, the cytotoxicity at 10 µM was -7.79%.

Regarding `Cc1nc(C)n(CC2CCCCN2Cc2cscn2)n1` (stereo unspecified), the cytotoxicity at 10 µM was -5.26%.

Turning to `Cc1ccc(-c2ncc(C(=O)NCCS(N)(=O)=O)s2)c(C)c1`, the cytotoxicity at 10 µM is -10.7%.

On to `Cc1cccc(CN2CCC(NCC3CNc4cc(C)nn4C3)CC2)c1` (stereo unspecified), for which the cytotoxicity at 10 µM turned out to be 7.36%.

On to `Cc1nonc1C1CCCN1C(=O)c1cc2n(n1)CCCNC2` (stereo unspecified), for which the cytotoxicity at 10 µM was -7.73%.

With `CN(CCc1noc(C2CC2)n1)C(=O)CCc1cc2n(n1)CCCNC2`, the cytotoxicity at 10 µM was -0.645%.

As to `COc1ccc(F)cc1-n1cnc(CCNC(C)=O)c1`, the cytotoxicity at 10 µM stood at 13.7%.

Regarding `COCCN(Cc1ccc(F)cc1Cl)C(=O)c1ccccn1`, the cytotoxicity at 10 µM was determined as 11.8%.

As to `CN(CC(=O)N1CCC(Oc2ccccc2)CC1)c1cnccn1`, the cytotoxicity at 10 µM was found to be 2.12%.

In the case of `CN(Cc1ccn[nH]1)Cc1c[nH]nc1-c1ccc(F)cc1`, the cytotoxicity at 10 µM is -6.41%.

In the case of `CC(=O)N(C)Cc1ccccc1NC(=O)N(C)CCc1cccs1`, the cytotoxicity at 10 µM was -10.4%.

`COc1cc(C)nc(N2CCN(C(C)c3nc(C)no3)CC2)n1` (stereo unspecified): the cytotoxicity at 10 µM worked out at 3.55%.

With `CNc1cc2c(nn1)CCN(C(=O)c1cccc3c1OCCO3)C2`, the cytotoxicity at 10 µM is -5.13%.

With `CC(C)C(C)NC(=O)CCN1C(=O)CCc2cc(F)ccc21` (stereo unspecified), the cytotoxicity at 10 µM was 8.91%.

As for `CCNC(=O)CCC(=O)N1CCC(Oc2cc(C)ccc2C)CC1`, the cytotoxicity at 10 µM was -4.59%.

On to `CCc1cc(N2CCC(NC3CN4CCC3CC4)CC2)nc(N(C)C)n1` (stereo unspecified), for which the cytotoxicity at 10 µM is -2.12%.

Take `CCCc1nnc(NC(C)c2ccc3c(c2)OCCO3)o1` (stereo unspecified): the cytotoxicity at 10 µM was found to be 0.965%.

For `O=C(c1cccnc1)N1CCCC(c2cc(C(F)F)n3ncnc3n2)C1` (stereo unspecified), the cytotoxicity at 10 µM turned out to be 0.745%.

Regarding `O=C(CCCc1ccccn1)Nc1cccc(N2CCCNC2=O)c1`, the cytotoxicity at 10 µM amounted to 1.94%.

Turning to `Cc1nn(C)c(N(C)C)c1CNCc1cccnc1-n1cncn1`, the cytotoxicity at 10 µM was -0.313%.

For `Cc1nn(C)cc1-c1cc(C(=O)NCC(C)(C)c2ccc(F)cc2)n[nH]1`, the cytotoxicity at 10 µM is -1.29%.

In the case of `COc1cc(C(=O)N2CCCC(n3cncn3)C2)ccc1C` (stereo unspecified), the cytotoxicity at 10 µM is -3.86%.

On to `CC(C)CC(=O)NCC(O)c1c(F)cccc1F` (stereo unspecified), for which the cytotoxicity at 10 µM is -2.24%.

For the compound `COc1c(C(=O)NC(C)CC(=O)c2cccs2)c(C)nn1C` (stereo unspecified), the cytotoxicity at 10 µM was -10.1%.

`CSc1ccc(C(=O)N(c2ccc(F)cn2)C2CCOCC2)o1`: the cytotoxicity at 10 µM was -10.7%.

On to `CCN1CCN(C2CCN(Cc3nc(C4CC4)no3)CC2)C1=O`, for which the cytotoxicity at 10 µM is -2.69%.

For the compound `Cc1cc2c(cc1NC(=O)NC(C)(C)C)OCO2`, the cytotoxicity at 10 µM was -1.47%.

On to `CCOCCCNC(=O)c1cc(C)nc(N2CCCCC2)n1`, for which the cytotoxicity at 10 µM came to 8.52%.

Take `Cc1nn(C)c(N(C)C)c1CNCc1ccnc(N2CCCC2)c1`: the cytotoxicity at 10 µM is -11.4%.

Take `CC(C)c1nnc(CCC(=O)N2CCOC(c3cnccn3)C2)o1` (stereo unspecified): the cytotoxicity at 10 µM was -2.01%.

For the compound `CC(=O)N1CCC(c2nc3ccc(-c4cccc(F)c4)cn3n2)CC1`, the cytotoxicity at 10 µM came to 12.4%.

As for `CC1(C(=O)NCCCOc2ccccc2F)CC(=O)N2C=CC=CC2=N1` (stereo unspecified), the cytotoxicity at 10 µM stood at 2.28%.

In the case of `O=C1CC(c2ccncc2)c2c(c(C(=O)O)cn2-c2ccc(F)cc2)N1` (stereo unspecified), the cytotoxicity at 10 µM stood at 10.1%.

For the compound `COc1ccc(CN2CCn3cc(Cn4cccn4)nc3C2)cc1`, the cytotoxicity at 10 µM was found to be 13.4%.

As for `CC(=O)N1CCN(C(=O)Nc2ccccc2)CC2(CC(=O)N(C)C2)C1` (stereo unspecified), the cytotoxicity at 10 µM was -8.93%.

As to `CCOCC1c2c(ncn2C(C)C)CCN1C(=O)C1CC1` (stereo unspecified), the cytotoxicity at 10 µM was 10.5%.

Take `CCOC(=O)[C@@H]1[C@@H](c2ccccc2)CN2CCN(C(=O)C3CC3)C[C@H]12`: the cytotoxicity at 10 µM was -0.973%.

As for `CC(NC(=O)c1sccc1C1CC1)c1ccc2c(c1)CC(=O)N2` (stereo unspecified), the cytotoxicity at 10 µM stood at 1.66%.

For the compound `COc1cccc(CN(C)C(=O)NCc2c(C)cc(C)[nH]c2=O)c1`, the cytotoxicity at 10 µM was -7.98%.

With `CCCn1cnnc1CNC(=O)C1COc2ccc(OC)cc2C1` (stereo unspecified), the cytotoxicity at 10 µM was -2.06%.

For the compound `Cc1cnc(C(=O)N2CCCCC2c2nc(C)cs2)cn1` (stereo unspecified), the cytotoxicity at 10 µM is -15.3%.

As to `c1cnc(NC[C@@H]2CCC[C@@H]3CN(Cc4cccnc4)C[C@@H]32)nc1`, the cytotoxicity at 10 µM was -14.3%.

Regarding `Cc1[nH]c2ccccc2c1-c1ccnc(N[C@H](CO)CC(C)C)n1`, the cytotoxicity at 10 µM amounted to 0.97%.

As to `COc1ccc(CN2CCNC(=O)CC2)cc1SC(F)(F)F`, the cytotoxicity at 10 µM came out at 0.66%.

Take `CCN1CCN(Cc2csc(C(C)C)n2)CC1`: the cytotoxicity at 10 µM is -5.78%.
